Activity calls are given as the source filed them. The calls are words filed in the database; no cut-off is given here.

The values below come from ChEMBL document CHEMBL1156843, “3,5-Bis(benzylidene)-1-[4-2-(morpholin-4-yl)ethoxyphenylcarbonyl]-4-piperidone hydrochloride: a lead tumor-specific cytotoxin which induces apoptosis and autophagy” (Bioorg Med Chem Lett, 2010).

Data set [1] concerns HT-29. The experiment in a line: Cell cycle arrest in human HT-29 cells assessed as accumulation at G1 phase at 5 uM after 48 hrs by flow cytometry. In kind it is functional. A digest of the protocol:
(§1)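 HT29 cells plated and grown 48 h to 50–60% confluency, then exposed to compound for 48 h. Cells trypsinized, PBS-washed, fixed overnight in 70% ethanol at 4 °C. Held 1 h on ice, then DNA content read by flow cytometry.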

In data set [2] the test system is HL-60. The experiment in a line: Cytotoxicity against human HL60 cells. In kind it is functional. A digest of the protocol: (§2)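 Each value is the mean of two independent determinations.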
Data set [3] in a line: Cytotoxicity against human HPC cells. In kind it is cell-based.
Data set [4] can be described thus: Cytotoxicity against human HGF cells. In kind it is cell-based.
For data set [5], the system named is HSC-4. In words: Cytotoxicity against human HSC4 cells. The data set is classed as functional. In outline: as §2
Data set [6] deals with HT-29. In words: Cell cycle arrest in human HT-29 cells assessed as accumulation at S phase at 5 uM after 48 hrs by flow cytometry. The data set is classed as functional. A digest of the protocol: as §1
For orientation: In flow cytometry, cells or beads pass a laser one at a time.

Data set [7] deals with HL-60. In words: Induction of bell-shaped internucleosomal DNA fragmentation in human HL60 cells at 1 to 2 uM after 7 hrs. In kind it is functional, cell-based.
In data set [8] the test system is HT-29. The experiment in a line: Cytotoxicity against human HT-29 cells after 96 hrs by MTT assay. In kind it is functional, cell-based. As to conditions: HT-29, 96 h. In outline:
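HT29 cells (ATCC) kept in DMEM with 10% fetal calf serum under 5% CO2 at 37 °C. Cells detached with trypsin and seeded at 9000 cells/well, then allowed 24 h to attach. Compound added at a range of concentrations; medium-only wells served as controls. After 96 h, proliferation was estimated from MTT reduction read at 540 nm.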
(Tetrazolium assays rely on reduction of a dye to a coloured formazan, in cell work by metabolically active cells.)

The nature of data set [9]: Cytotoxicity against human HPLF cells. The data set is classed as cell-based.
For data set [10], the system named is HSC-2. In words: Induction of bell-shaped internucleosomal DNA fragmentation in human HSC2 cells at 2 to 32 uM after 7 hrs. In kind it is functional, cell-based.
Data set [11] concerns HSC-2. In words: Induction of acidic organelles formation in human HSC2 cells at 4 to 8 uM after 6 hrs. In kind it is functional, cell-based. In outline:
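Acidic organelle formation scored in HSC-2 cells after 6 h exposure; reference condition was culture in Hank's balanced salt solution for 1 h.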

The subject of data set [12] is HT-29. In words: Cell cycle arrest in human HT-29 cells assessed as accumulation at G2/M phase at 5 uM after 48 hrs by flow cytometry. In kind it is functional. A digest of the protocol:
as §1

Data set [13] has as its system HSC-2. The experiment in a line: Cytotoxicity against human HSC2 cells. In kind it is functional. A digest of the protocol: as §2
The test system of data set [14] is HL-60. The experiment in a line: Selectivity index, ratio of CC50 for human normal cells to CC50 for human HL60 cells. In kind it is functional. A digest of the protocol: (§3)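 Ratio of the mean CC50 over three normal human lines (HGF gingival fibroblasts, HPC pulp cells, HPLF periodontal ligament fibroblasts) to the CC50 for the given tumor line. Each CC50 is the mean of two independent determinations.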

Data set [15] has as its system HSC-4. In words: Selectivity index, ratio of CC50 for human normal cells to CC50 for human HSC4 cells. The data set is classed as functional. In outline: as §3
The test system of data set [16] is HT-29. In words: Cell cycle arrest in human HT-29 cells assessed as accumulation at sub-G1 phase at 5 uM after 48 hrs by flow cytometry. In kind it is functional. In outline:
as §1

In data set [17] the test system is HSC-2. The experiment in a line: Selectivity index, ratio of CC50 for human normal cells to CC50 for human HSC2 cells. The data set is classed as functional. A digest of the protocol:
as §3

With `Cl.O=C1/C(=C/c2ccccc2)CN(C(=O)c2ccc(OCCN3CCOCC3)cc2)C/C1=C\c1ccccc1`, the Activity with HT-29 [1] stood at 50.5%; in the data set on HT-29 [6], 25.2%; in the data set with HT-29 [12], 11.1%; in the data set on HT-29 [16] it was 11.4%. Further, the 50% cytotoxic concentration (CC50) – broadly, the concentration giving 50% cytotoxicity – in the data set with HL-60 [2] was 1.2 µM; in data set [3], 95 µM; in data set [4], 83 µM; in the data set on HSC-4 [5], 2.4 µM; in [9] it was 30 µM; with HSC-2 [13], 2.4 µM. For the same compound, the result with HL-60 [7] and in the data set on HSC-2 [11] was Active. For the same compound, the IC50 (usually the concentration that gives 50% inhibition) with HT-29 [8] came out at 3.75 µM. The result in the data set on HSC-2 [10] was inactive. In addition, the “Selectivity Index” value in the data set with HL-60 [14] is 58; with HSC-4 [15], 29; in the data set with HSC-2 [17], 29.
For the compound `CN(C)CCOc1ccc(C(=O)N2C/C(=C\c3ccc([N+](=O)[O-])cc3)C(=O)/C(=C/c3ccc([N+](=O)[O-])cc3)C2)cc1.Cl`, the cytotoxic concentration (CC50) turned out to be 0.31 µM in the data set on HL-60 [2]; 5.2 µM in data set [3]; 7 µM in data set [4]; 0.71 µM in the data set with HSC-4 [5]; 5.9 µM in data set [9]; 0.93 µM with HSC-2 [13]. Besides, the results for the “Selectivity Index” value in the data set with HL-60 [14], with HSC-4 [15] and with HSC-2 [17] were 19, 8.5 and 6.5, respectively.
Take `CC[N+](C)(CC)CCOc1ccc(C(=O)N2C/C(=C\c3ccccc3)C(=O)/C(=C/c3ccccc3)C2)cc1.[I-]`: the CC50 is 82 µM in the data set on HL-60 [2]; 170 µM in [3]; 160 µM in data set [4]; 82 µM in the data set with HSC-4 [5]; 79 µM in data set [9]; 130 µM with HSC-2 [13]. In addition, the “Selectivity Index” value was determined as 1.7 in the data set with HL-60 [14], 1.7 with HSC-4 [15] and 1.1 with HSC-2 [17].
For the compound `Cl.O=C1/C(=C/c2ccccc2)CN(C(=O)c2ccc(OCCN3CCCCC3)cc2)C/C1=C\c1ccccc1`, the cytotoxic concentration (CC50) in the data set on HL-60 [2] worked out at 1.4 µM; in data set [3], 12 µM; in data set [4] it was 4.6 µM; in the data set on HSC-4 [5] it was 2.5 µM; in [9] it was 7.4 µM; in the data set on HSC-2 [13], 3 µM. Moreover, the figures for the “Selectivity Index” value in the data set with HL-60 [14], with HSC-4 [15] and with HSC-2 [17] were 5.7, 3.2 and 2.7, respectively.
As for `Cc1ccc(/C=C2\CN(C(=O)c3ccc(OCCN4CCCCC4)cc3)C/C(=C\c3ccc(C)cc3)C2=O)cc1.Cl`, the half-maximal cytotoxic concentration (CC50) in the data set with HL-60 [2] was 2.3 µM; in [3] it was 15 µM; in [4] it was 6 µM; in the data set on HSC-4 [5], 4.1 µM; in [9] it was 5.5 µM; in the data set with HSC-2 [13], 2.9 µM. Besides, the “Selectivity Index” value with HL-60 [14] came to 3.8; with HSC-4 [15], 2.2; in the data set with HSC-2 [17], 3.
